Laboratory results published in PubChem BioAssay.
Calls of active or inactive are those of the source.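 The calls were made as follows, unless noted: active = fluorescence slope after compound addition differing from the mean of all tested samples at 99.7% confidence, mostly higher but some lower; inactive = the rest.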

Columns and labels:
[1] = inhibitors of TNFa-induced NFkB p65 translocation, primary screen, imaging, HUVEC, MLSMR starter and 10KST1 sets (AID 438;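 active = inhibition above 20% together with a positive visual image hit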;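 also: compound added about 3h40 before a 20 min TNFalpha stimulation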;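 as to inhibition: signal is the nuclear over cytoplasmic p65 intensity ratio per well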); details: HUVEC TNFa-induced p65 nuclear translocation; cell count: measured here: nuclei count (cytotoxicity indicator), at 2.08 µM; inhibition: at 2 µM, stronger effect = higher value, 0% TNFa-plus-vehicle, 100% no-TNFa wells
[2] = reduction of polyQ htt aggregates in cells – imaging, exon1htt(103Q)mCFP cells, high-content imaging, primary screen (AID 483;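 active = visual image review flags a hit and inhibition of aggregation exceeds 20%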;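 also: compound exposure lasted 3 days before fixation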;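 as to nuclei count: percent of the per-plate median nuclei count of sample wells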); details: exon1htt(103Q)mCFP cell line, aggregate imaging, at 2 µM; inhibition of aggregation: stronger effect = higher value; nuclei count: measured here: cell count, toxicity
[3] = endothelial E-selectin expression blockers – imaging, HUVEC, immunofluorescence, MLSMR starter and 10KST1 sets, primary screen (AID 487;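 active = visually confirmed hit in the image check and inhibition above 20%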;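 as to inhibition: signal is fraction of cell area covered by stained E-selectin grains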;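 as to nuclei count: 100% = median nuclei count of all wells on the same plate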); details: HUVEC TNFalpha-induced E-selectin immunofluorescence imaging, at 2 µM; inhibition: stronger effect = higher value; nuclei count: measured here: cell number, toxicity
[4] = molecular target: Voltage-gated potassium channel subunit beta-2 (Rattus norvegicus) (UniProt P62483); assay: inhibitors of rat Kvbeta2 reductase activity – biochemical, NADPH fluorescence, primary screen (AID 622;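 active = fluorescence slope higher than the sample average by over 3 SD, cut at about -0.22 in these data, passing the limit was not always enough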;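 also: slope of raw intensity against log time taken from 70 to 1610 s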); details: recombinant KvBeta, 4-cyanobenzaldehyde reduction, at 10 µM, stronger effect = higher value
Chain of Voltage-gated potassium channel subunit beta-2 (Rattus norvegicus) (P62483 whole entry, looked up): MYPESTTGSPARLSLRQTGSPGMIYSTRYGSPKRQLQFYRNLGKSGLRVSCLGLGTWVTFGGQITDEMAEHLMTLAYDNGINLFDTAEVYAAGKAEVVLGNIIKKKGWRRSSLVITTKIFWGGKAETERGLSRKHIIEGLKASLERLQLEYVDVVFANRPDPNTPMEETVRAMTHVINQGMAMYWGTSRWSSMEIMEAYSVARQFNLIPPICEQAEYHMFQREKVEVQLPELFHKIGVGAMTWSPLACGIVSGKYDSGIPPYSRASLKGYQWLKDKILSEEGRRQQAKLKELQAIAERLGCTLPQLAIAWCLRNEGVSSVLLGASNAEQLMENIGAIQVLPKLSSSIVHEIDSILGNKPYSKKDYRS

[5] = molecular target: Voltage-gated potassium channel subunit beta-2 (Rattus norvegicus) (UniProt P62483); assay: enhancers of rat Kvbeta2 NADPH turnover – biochemical, NADPH fluorescence, primary screen (AID 623;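 active = NADPH fluorescence slope more negative than the mean of all samples by about 3 SD, 99.7% confidence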;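 also: fluorescence intensity change per second fitted from 20 to 320 s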); details: Recombinant KvBeta, NADPH fluorescence decrease slope, 10 min; at 10 µM; stronger effect = lower value
[6] = molecular target: Muscarinic acetylcholine receptor M4 (Homo sapiens) (UniProt P08173); assay: M4-linked GIRK flux change, two-sided – cell-based, HEK293 M4/GIRK, thallium flux, BTC-AM, M4 allosteric agonist project, primary screen (AID 625); details: at 10 µM, actives lie on both sides;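 also: thallium influx through GIRK channels coupled to M4 in HEK293 cells with BTC-AM dye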
Chain of Muscarinic acetylcholine receptor M4 (Homo sapiens) (P08173 whole entry, looked up): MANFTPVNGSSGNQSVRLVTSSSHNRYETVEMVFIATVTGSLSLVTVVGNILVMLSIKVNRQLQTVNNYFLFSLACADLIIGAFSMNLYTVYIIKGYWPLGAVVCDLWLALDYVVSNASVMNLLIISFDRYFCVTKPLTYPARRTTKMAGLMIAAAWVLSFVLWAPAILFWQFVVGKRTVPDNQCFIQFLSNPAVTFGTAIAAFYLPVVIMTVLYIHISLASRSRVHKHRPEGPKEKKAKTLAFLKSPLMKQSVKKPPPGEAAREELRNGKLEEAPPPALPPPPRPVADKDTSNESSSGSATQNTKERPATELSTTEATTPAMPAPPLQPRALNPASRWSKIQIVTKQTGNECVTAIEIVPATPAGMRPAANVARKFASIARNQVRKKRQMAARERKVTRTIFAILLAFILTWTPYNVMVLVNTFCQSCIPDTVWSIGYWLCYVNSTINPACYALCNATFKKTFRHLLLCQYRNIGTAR
Summary of the method: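 Material: M4/GIRK1/GIRK2 stable HEK293 cell line. Medium: pH 7.3 thallium assay buffer. Dosing: single compound concentration, 10 µM final. Schedule: 1 h dye loading, 2 min kinetic read. Measured by: kinetic fluorescence with BTC-AM dye. Read-out: post-addition slope, 15–24 s, of baseline-normalized fluorescence. Benchmarks: carbachol and DMSO controls.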

[7] = blockers of RIG-like receptor reporter activation – cell-based, Sendai virus stimulus, luciferase, 10K MLSCN set, TLR/RLR signaling modifier project, primary screen (AID 602276;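 active = inhibition at or above 50% at 10 µM; inactive = inhibition below 50%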;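 also: firefly luciferase from ISG56 promoter only with Renilla not read in this screen; 0% = Sendai virus plus DMSO and 100% = medium plus DMSO without virus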); details: HEK293 RL24 IRF3 luciferase reporter, at 10 µM, stronger effect = higher value
[8] = TLR3 IRF3 reporter activation blockers – cell-based, poly I:C stimulus, luciferase, 10K MLSCN set, primary screen (AID 602277;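 active = inhibition of the reporter signal at or above 50%; inactive = inhibition below 50%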); details: HEK293-TLR3 RL24 IRF3 luciferase reporter, at 10 µM, stronger effect = higher value

Row | SMILES | cell count [1] | inhibition [1] | inhibition of aggregation [2] | nuclei count [2] | inhibition [3] | nuclei count [3] | fluorescence slope [4] | NADPH fluorescence slope [5] | fluorescence slope [6] | inhibition [7] | inhibition [8]
1 | CN(c1ccccc1)S(=O)(=O)c1cc(C(=O)N2CCN(c3ccccn3)CC2)ccc1Cl | 628 | 2.4% (inactive) | -6.5% (inactive) | 134% | -52.9% (inactive) | 108% | -0.475 (inactive) | -6e-05 (inactive) | 0.00416 (inactive) | 15.7% (inactive) | 13.1% (inactive)
2 | COc1cccc(CNc2cccc3cccnc23)c1O | 477 | 5% (inactive) | 19.2% (inactive) | 79.7% | -165% (inactive) | 122% | -0.564 (inactive) | -7.6e-05 (inactive) | 0.00309 (inactive) | 13% (inactive) | 8.77% (inactive)
3 | O=C1NCCCc2c1no[n+]2[O-] | 381 | 5.3% (inactive) | 19.4% (inactive) | 54.8% | -31.3% (inactive) | 107% | -0.584 (inactive) | -6.4e-06 (inactive) | 0.00512 (inactive) | -17.2% (inactive) | 6.4% (inactive)
4 | O=C1CS/C(=N\C(=O)N2c3ccccc3Sc3ccccc32)N1 | 373 | 8% (inactive) | 28.4% (inactive) | 87.6% | -22.3% (inactive) | 128% | -0.523 (inactive) | -5.6e-05 (inactive) | 0.00677 (inactive) | 12% (inactive) | 27.5% (inactive)
5 | COC(=O)Cc1c(C)nc2nc(-c3ccccc3)[nH]n2c1=O | 615 | 1.9% (inactive) | 18.9% (inactive) | 68% | -15.7% (inactive) | 97.2% | -0.474 (inactive) | -9.1e-06 (inactive) | 0.00459 (inactive) | 0.882% (inactive) | 6.76% (inactive)
6 | COc1cccc2c(=O)c3c(cnn3C)n(C)c12 | 279 | 16.3% (inactive) | -31.5% (inactive) | 52.8% | -37.2% (inactive) | 111% | -0.412 (inactive) | 3.1e-05 (inactive) | 0.00385 (inactive) | -10.8% (inactive) | -29.4% (inactive)
7 | O=C(CCn1c(=O)oc2ccccc21)NCCN1CCc2ccccc2C1 | 375 | 7.2% (inactive) | 5.1% (inactive) | 93.1% | -315% (inactive) | 108% | -0.451 (inactive) | -2.5e-05 (inactive) | 0.00577 (inactive) | 15.7% (inactive) | 29.6% (inactive)
8 | O=C(NC(NC1CCS(=O)(=O)C1)C(=O)c1cccs1)c1ccccc1 (stereo not drawn) | 269 | 3.9% (inactive) | 0.8% (inactive) | 101% | 12.8% (inactive) | 96.3% | -0.572 (inactive) | -2.1e-05 (inactive) | 0.00591 (inactive) | 7.41% (inactive) | 18.4% (inactive)
9 | COc1ccc(N(CC(=O)N2c3ccccc3CC2C)S(=O)(=O)c2c(C)noc2C)cc1 (stereo not drawn) | 539 | -5.8% (inactive) | -18.3% (inactive) | 118% | -62.5% (inactive) | 116% | -0.395 (inactive) | 9.4e-05 (inactive) | 0.00594 (inactive) | 14.5% (inactive) | 30.9% (inactive)
10 | CCOc1ccccc1Nc1ncnc2ccccc12 | 394 | 9.3% (inactive) | 8% (inactive) | 93.2% | -40.8% (inactive) | 120% | -0.548 (inactive) | -1.6e-05 (inactive) | 0.00457 (inactive) | 5.79% (inactive) | -12% (inactive)
11 | COc1ccccc1-n1c(C)nnc1SCC(N)=O | 382 | 6.2% (inactive) | 7.3% (inactive) | 100% | -49.7% (inactive) | 103% | -0.521 (inactive) | -1.4e-05 (inactive) | 0.00439 (inactive) | 17.4% (inactive) | 22.3% (inactive)
12 | Cc1cc(O)c(C2(C(F)(F)F)NCCNC2=O)cc1C (stereo not drawn) | 560 | 4.7% (inactive) | 24.3% (inactive) | 84.5% | 63.7% (inactive) | 63.2% | -0.576 (inactive) | 1e-05 (inactive) | 0.00721 (inactive) | 17.6% (inactive) | 29.3% (inactive)
13 | COCCOC(=O)C1=C(C)Nc2ncnn2C1c1ccc(F)cc1 (stereo not drawn) | 743 | -0.4% (inactive) | 24.6% (inactive) | 71.5% | 12.9% (inactive) | 124% | -0.369 (inactive) | -0.000107 (inactive) | 0.00592 (inactive) | 6.2% (inactive) | 19.4% (inactive)
14 | CC(NC(=O)c1ccccc1NC(=O)c1ccco1)C(=O)O (stereo not drawn) | 438 | 0.9% (inactive) | -9.6% (inactive) | 100% | -67.5% (inactive) | 121% | -0.551 (inactive) | -5.5e-05 (inactive) | 0.006 (inactive) | 23.6% (inactive) | 20% (inactive)
15 | CCc1ccc2oc(-c3cc(N)ccc3Cl)nc2c1 | 563 | -33.7% (inactive) | 3% (inactive) | 98.1% | -53.6% (inactive) | 110% | -0.298 (inactive) | 8.8e-06 (inactive) | 0.006 (inactive) | -31.8% (inactive) | -60.1% (inactive)
16 | COc1ccc(-c2n[nH]c(C)c2-c2ccc(Cl)cc2)c(O)c1OC | 403 | -9.6% (inactive) | -24.2% (inactive) | 104% | -45.3% (inactive) | 133% | -0.529 (inactive) | -0.00026 (inactive) | 0.00338 (inactive) | 20.1% (inactive) | 24.5% (inactive)
17 | O=C(NCc1ccccn1)c1ccc2nc(-c3ccco3)c(-c3ccco3)nc2c1 | 626 | -27.2% (inactive) | -52.7% (inactive) | 82.3% | -147% (inactive) | 103% | -0.504 (inactive) | -2.5e-05 (inactive) | 0.00242 (inactive) | 10.9% (inactive) | 3.28% (inactive)
18 | CC(C)(C)n1ncc2c(=O)n(CC(=O)NCCc3ccccc3)cnc21 | 457 | 3.9% (inactive) | 7.3% (inactive) | 95.2% | 27.5% (inactive) | 92.8% | -0.595 (inactive) | 1.3e-05 (inactive) | 0.0063 (inactive) | -40.8% (inactive) | -58.1% (inactive)
19 | CC1CCCC(C(=O)OCc2ccccc2)N1 (stereo not drawn) | 551 | -10.9% (inactive) | -31.2% (inactive) | 113% | -120% (inactive) | 122% | -0.389 (inactive) | 3.2e-05 (inactive) | 0.00626 (inactive) | 13.2% (inactive) | 20.1% (inactive)
20 | CCOC(=O)C1CCN(C(=O)Nc2ccc(Cl)cc2Cl)CC1 | 262 | 0% (inactive) | 25.3% (inactive) | 89.6% | -16.8% (inactive) | 80.6% | -0.463 (inactive) | -4.6e-05 (inactive) | 0.00434 (inactive) | 14% (inactive) | 1.16% (inactive)
21 | COc1ccc(-c2cc(C(=O)NCCc3ccccc3)no2)cc1OC | 364 | -23% (inactive) | -2.1% (inactive) | 98.3% | -58.5% (inactive) | 105% | -0.298 (inactive) | -2.2e-05 (inactive) | 0.00599 (inactive) | 7.88% (inactive) | -6.93% (inactive)
22 | Cc1cc(C)c(NC(=O)C2CCCN2CCO)c(C)c1 (stereo not drawn) | 553 | -0.3% (inactive) | -3.4% (inactive) | 92.5% | -4.2% (inactive) | 84.4% | -0.514 (inactive) | -6.1e-05 (inactive) | 0.00468 (inactive) | -8.07% (inactive) | -8.13% (inactive)
23 | CC1CCN(S(=O)(=O)c2ccc(S(=O)(=O)NCC(=O)C(C)(C)C)cc2)CC1 | 528 | -14.7% (inactive) | -10.2% (inactive) | 113% | -189% (inactive) | 166% | -0.571 (inactive) | -7.1e-05 (inactive) | 0.00717 (inactive) | 0.588% (inactive) | 9.79% (inactive)
24 | Cc1cc(C(=O)Nc2cccc(O)c2)c(C)o1 | 477 | 9.9% (inactive) | 2.6% (inactive) | 78.5% | -76.5% (inactive) | 112% | -0.566 (inactive) | -5.1e-05 (inactive) | 0.00709 (inactive) | 0.52% (inactive) | -20.8% (inactive)
25 | CC(=O)N1CCc2cc(S(=O)(=O)NC(C(=O)NCc3ccccc3)C(C)C)ccc21 (stereo not drawn) | 579 | -3.8% (inactive) | 23.8% (inactive) | 110% | 22.1% (inactive) | 94.8% | -0.587 (inactive) | -1.2e-05 (inactive) | 0.00584 (inactive) | 10.6% (inactive) | 15.4% (inactive)
26 | CC(C)NC(=O)NC(=O)COc1cccc2c1OC(C)(C)C2 | 749 | -10.1% (inactive) | -13.5% (inactive) | 105% | -16.4% (inactive) | 100% | -0.556 (inactive) | -2.9e-05 (inactive) | 0.00684 (inactive) | 17.1% (inactive) | 29.7% (inactive)
27 | CN(C(=O)CSc1nc2c(c(=O)[nH]1)CCCC2)C1CCCCC1 | 820 | -0.9% (inactive) | -33.2% (inactive) | 117% | -253% (inactive) | 120% | -0.504 (inactive) | 4e-05 (inactive) | 0.00553 (inactive) | 4.83% (inactive) | 18.3% (inactive)
28 | COCCN1CN(S(=O)(=O)c2ccccc2)c2nc3ccccc3nc21 | 307 | 8.3% (inactive) | -0.3% (inactive) | 94.4% | -47.3% (inactive) | 160% | -0.54 (inactive) | -0.000125 (inactive) | 0.00322 (inactive) | 13.6% (inactive) | 17.4% (inactive)
